ERAP1 HTS inh = blocks human ERAP1 aminopeptidase activity; Q9NZ08; recombinant ERAP1, Leu-AMC fluorescence, 60 min; inhibition, % at 10.7 µM; 340,000 tested, 0.15% active;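 active means mean replicate inhibition of at least 30%, or all replicates individually reaching that 30% level; inactive means mean below 30% and not every replicate reaching it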
S100A4 inh HTS = blocks human S100A4 binding to myosin IIA peptide. S100A4/TAMRA-MyoIIA peptide fluorescence polarization. inhibition, % at 10.7 µM. 360,000 tested, 0.14% active;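 active means mean inhibition of at least 70% across replicates, with every replicate also reaching that level; inconclusive means mean inhibition reaches 70% but some replicates fall short; inactive means mean inhibition below 70%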
Target sequence (P26447 whole entry, looked up): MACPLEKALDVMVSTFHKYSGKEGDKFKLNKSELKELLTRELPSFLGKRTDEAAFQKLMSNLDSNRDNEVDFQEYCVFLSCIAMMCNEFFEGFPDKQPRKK
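assay system = human S100A4 monomer with TAMRA-labelled myosin IIA peptide | also added = labelled myosin peptide probe, 5 nM | incubation = 5 min between mix addition and reading | control set = DMSO and TFP controls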
PDI inh = inhibitors of human protein disulfide isomerase. PDI insulin aggregation turbidity, A650, 90 min. inhibition, % at 10 µM. 350,000 tested, 0.052% active. P07237;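 active means mean inhibition across replicates of 30% or more, whatever share of single replicates reach that level; inconclusive means mean inhibition below 30% while every single replicate reaches 30%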
Target sequence (P07237 whole entry, looked up): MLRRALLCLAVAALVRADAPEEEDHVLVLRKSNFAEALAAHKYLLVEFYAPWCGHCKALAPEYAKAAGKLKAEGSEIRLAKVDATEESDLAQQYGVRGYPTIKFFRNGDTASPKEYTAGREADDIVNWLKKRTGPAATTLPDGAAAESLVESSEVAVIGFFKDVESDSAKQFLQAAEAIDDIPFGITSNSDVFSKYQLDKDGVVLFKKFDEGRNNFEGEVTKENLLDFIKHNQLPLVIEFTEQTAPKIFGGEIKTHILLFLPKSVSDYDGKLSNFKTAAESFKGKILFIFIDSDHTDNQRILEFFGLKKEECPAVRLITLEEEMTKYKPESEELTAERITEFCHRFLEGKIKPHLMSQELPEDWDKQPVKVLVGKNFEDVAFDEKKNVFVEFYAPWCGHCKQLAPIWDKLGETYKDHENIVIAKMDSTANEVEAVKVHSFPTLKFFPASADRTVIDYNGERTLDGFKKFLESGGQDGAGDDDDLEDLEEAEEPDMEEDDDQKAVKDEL
FGF22 binding-1 = FGF22 (human) thermal shift binding. recombinant FGF22 thermal shift, SYPRO orange fluorescence; percent of sucrose octasulfate shift, DMSO zero. activity (Tm shift, normalised), % at 9.99 µM. 340,000 tested, 1.5% active;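 active means mean Tm shift, scaled 0 neutral to 100 positive control, at about 1.3% or above, every replicate too, limit read from the data; inconclusive means no clear call, values can overlap the other calls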
ERp5 block = blocks human ERp5 reductase activity on insulin. ERp5 insulin aggregation, absorbance 650 nm, 90 min. inhibition, % at 9.99 µM. 350,000 tested, 0.05% active. AID 651711;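 active means mean replicate inhibition above about 25%, with every replicate also reaching it, limit read from the data, passing the limit was not always enough; inconclusive means only one of those two criteria met; inactive means neither criterion met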
FGF22 binding-2 = FGF22 (human) binding in thermal shift | thermal shift activity, °C (ΔTm) at 38 µM | 1,000 tested, 2% active | recombinant FGF22 thermal shift, SYPRO orange fluorescence | shares compounds with FGF22 binding-1;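 active means fitted rise in melting shift crosses a set limit at or below the top valid dose tested; inconclusive means flat fit at mid-level activity, or a poor quality fit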
TSA no protein = compound-only SYPRO artifact for FGF22 binders | compound-only SYPRO orange thermal shift counter-screen, no protein | AC50, µM (titrated, usually from 38 µM) | AID 743019 | 1,000 tested, 2% active | shares compounds with FGF22 binding-1;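 active means rising signal whose fitted curve reaches the 0.54 level within the top valid dose, showing a melting point, actives reach about 13 µM in these data; inactive means the rest, including activity in the opposite direction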; further: value is where the raw curve crosses a fixed level and not half-maximal
Hits are given with their value; n = inactive; u = inconclusive; x = no result shown. This is one part of a sample in which hits are shown more often than they occur.

SMILES | ERAP1 HTS inh | S100A4 inh HTS | PDI inh | FGF22 binding-1 | ERp5 block | FGF22 binding-2 | TSA no protein
COc1ccc2c3c([nH]c2c1)[C@H](CO)N(C(=O)Nc1c(C)noc1C)CC31CCN(CC2CC2)CC1 | n | u | x | n | n | x | x
Cc1ccc(S(=O)(=O)N[C@H]2C=C[C@H](CC(=O)N3CCc4ccccc4C3)O[C@H]2CO)cc1 | n | n | x | 1.3 | n | n | n
CCOC(=O)CC(=O)Nc1cc2ccc(OC)c(OC)c2cc1C(=O)OCC | n | n | n | n | n | x | x
COC(=O)[C@]1(Cc2ccccc2)N[C@H](CN(C)S(=O)(=O)c2ccc(C)cc2)[C@@H]2C(=O)N(Cc3ccccc3)C(=O)[C@@H]21 | n | n | n | 1.4 | n | n | n
CC1CCCC(C)N1C(=O)CSc1nc(N)cc(N)n1 (configuration not stated) | n | n | n | n | n | x | x
CC1OC(Oc2c(-c3cc(O)c(O)c(O)c3)oc3cc(O)cc(O)c3c2=O)C(O)C(O)C1O (configuration not stated) | n | n | x | n | n | x | x
O=[N+]([O-])c1cccc(S(=O)(=O)Nc2ccc(S(=O)(=O)Nc3nccs3)cc2)c1 | n | n | n | 1.6 | n | n | n
COc1ccc(-c2ccc([C@H]3[C@@H](CO)N4CCCCN(C(=O)c5ccc6c(c5)OCO6)C[C@H]34)cc2)cc1 | n | n | x | 1.3 | n | n | n
O=C(C1CCOCC1)N1C[C@@H]2[C@H](c3ccccc31)[C@@H](CO)N2Cc1ccccc1 | x | n | x | 1.5 | n | n | n
COc1ccc(-c2nc3ccc([N+](=O)[O-])cc3[nH]2)cc1 | n | n | n | 2.6 | n | n | n
O=C(NCCc1c[nH]c2ccccc12)c1ccccc1 | n | n | n | n | n | x | x
C[C@@H]1CN([C@H](C)CO)S(=O)(=O)c2ccc(-c3ccc(F)cc3)cc2O[C@@H]1CN(C)C(=O)Nc1ccccc1F | n | n | x | 1.8 | n | n | n
COc1ccccc1-c1cccc(-c2nc(C(=O)NCc3ccncc3)cc3c2[C@@H](CCO)N([S@](=O)C(C)(C)C)C3)c1 | n | n | x | 24 | n | n | n
C=C1[C@@H](O)[C@H](Cc2ccccc2)N(Cc2ccccc2Br)S1(=O)=O | n | n | n | 1.4 | n | n | n
O=C(Nc1ccc(F)cc1)c1nc[nH]c1C(=O)O | n | n | n | n | n | x | x
Cc1ccc(NC(=O)CN(C)C(C)C(=O)Nc2ccc(S(=O)(=O)N3CCCC3)cc2)cc1 (configuration not stated) | n | n | n | 13 | n | n | n
CC(=O)C1=C(O)C(=O)N(Cc2ccccc2)C1c1cccc([N+](=O)[O-])c1 (configuration not stated) | n | n | n | n | n | x | x
CN(C(=O)CCc1nnc(CCCCc2ccccc2)o1)C1CCOCC1 | n | n | n | 1.4 | n | n | n
CCc1ccc2nc(N)sc2c1 | n | n | n | 2.4 | n | n | n
COc1cccc(NC(=O)N(C)C[C@@H]2Oc3cc(-c4ccccc4F)ccc3S(=O)(=O)N([C@@H](C)CO)C[C@@H]2C)c1 | n | n | x | 2.1 | n | n | n
COc1cccc(NC(=O)C2CCCN2C(=O)NC2CCCCC2)c1 (configuration not stated) | n | n | n | n | n | x | x
N#CCC(=O)Nc1ccc(C(=O)NCCc2c[nH]c3ccccc23)cc1 | n | n | n | 1.4 | n | n | n
N#C/C(=C\c1ccc(N2CCCC2)c([N+](=O)[O-])c1)c1nc2ccccc2[nH]1 | x | x | n | x | x | x | x
O=C(CSc1nc2ccccc2c(=O)n1-c1ccc(F)cc1)Nc1ccc(N2CCOCC2)cc1 | n | n | n | n | n | x | x
CSc1ccc(C(=O)NCC2CCN(C(=O)C(=O)c3cc4ccccc4o3)CC2)cc1 | n | n | x | 1.5 | n | n | n
SMILES | ERAP1 HTS inh | S100A4 inh HTS | PDI inh | FGF22 binding-1 | ERp5 block | FGF22 binding-2 | TSA no protein
Cc1noc(C)c1NC(=O)Nc1ccc2c(c1)CC(=O)N([C@@H](C)CO)C[C@@H](C)[C@H](CN(C)Cc1ccc(C(F)(F)F)cc1)O2 | n | n | x | n | n | x | x
COc1cccc(NC(=O)C[C@@H]2CC[C@H]3[C@H](COc4ccc(NC(=O)C5CCCC5)cc4C(=O)N3C)O2)c1 | n | n | x | x | n | x | x
O=C(N/N=C/c1c[nH]c2ccc(Br)cc12)C1CC1 | n | n | n | 2.2 | n | n | n
CC(C)CC#Cc1ccc2c(c1)O[C@H](CN(C)C(=O)Cc1cccnc1)[C@@H](C)CN([C@@H](C)CO)S2(=O)=O | n | n | x | n | n | x | x
COc1ccc(NC(=O)CCC(=O)NCc2ccco2)c([N+](=O)[O-])c1 | n | n | n | n | n | x | x
O=C(N/N=C/c1c[nH]c2ccccc12)c1ccc2c(c1)OCCO2 | n | n | n | 1.6 | n | n | n
CCOc1ccc(NCC(=O)N/N=C/C=C/c2ccccc2)cc1 | n | n | n | n | n | x | x
CCOCCCNS(=O)(=O)c1ccc(NC(=O)c2ccccc2)cc1 | n | n | n | 1.8 | n | n | n
c1ccc(-c2cc3nc(NCc4ccc5c(c4)OCO5)ccn3n2)cc1 | n | n | n | 35 | n | n | n
NC(=O)COC(=O)c1ccccc1OCc1ccc(Cl)cc1 | n | n | n | n | n | x | x
O=C(CCc1c[nH]c2ccccc12)Nc1ccc(Oc2cccnc2)cc1 | n | n | x | 1.5 | n | n | n
CC(=O)NC(CC(=O)NNC(=O)COc1c(C)cccc1C)c1ccccc1 (configuration not stated) | n | n | n | n | n | x | x
Nc1nnc(CC(=O)N/N=C/c2cc([N+](=O)[O-])cc(Br)c2O)s1 | n | n | n | 1.8 | n | x | n
COc1ccc(CN(C)C[C@@H]2OCCCC[C@H](C)Oc3ccc(NC(=O)Nc4ccc5c(c4)OCO5)cc3C(=O)N([C@H](C)CO)C[C@H]2C)cc1 | n | n | x | n | n | x | x
Cc1ccc(NC(=O)COC(=O)Cn2cnc3c2c(=O)n(C)c(=O)n3C)cc1F | n | n | n | 30 | n | n | n
O=C(C[C@@H]1C=C[C@@H](NC(=O)Nc2cc(F)ccc2F)[C@@H](CO)O1)NCc1ccncn1 | n | n | x | n | n | x | x
C[C@H]1CN([C@@H](C)CO)S(=O)(=O)c2ccc(/C=C/c3ccccc3)cc2O[C@@H]1CN(C)Cc1ccc(C(=O)O)cc1 | n | n | x | 1.6 | n | n | n
Cc1ccc[n+](CC(=O)c2ccc(Br)cc2)c1C | n | n | n | n | n | x | x
Cc1nn(CC(=O)Nc2ccc(Cl)cn2)c(C)c1[N+](=O)[O-] | x | x | n | x | x | x | x
COc1ccccc1C/C(N)=N/OC(=O)COc1cccc(C)c1C | n | n | n | n | n | x | x
CO[C@@H]1CN(C)C(=O)c2ccc(NS(=O)(=O)c3ccc(F)cc3)cc2OC[C@@H](C)N(C)C[C@H]1C | n | n | x | 206 | n | n | n
CC=Cc1ccc2n(c1=O)C[C@H]1[C@H](CO)[C@@H](C(=O)N3CCC(Cc4ccccc4)CC3)N(CCC)[C@@H]21 (mixture of isomers) | x | n | x | x | x | x | x
O=c1c2c([N+](=O)[O-])cc([N+](=O)[O-])cc2sn1-c1ccc(Br)cc1 | x | x | n | x | x | x | x
CC(=O)Nc1ccc(S(=O)(=O)Nc2ccn(Cc3ccccc3Cl)n2)cc1 | n | n | n | 2.1 | n | n | n
